This passage reports MIC results from ChEMBL document CHEMBL1806376, “Synthesis and biological properties of macrolactam analogs of the natural product macrolide (-)-A26771B” (2011).

Values after ≈ are worked out from the molar mass of the structure shown. Bounds are passed on as bounds.

Common to all, as to format: functional
Assay [1] deals with Escherichia coli. Description: Antibacterial activity against Escherichia coli ATCC 25922 by broth microdilution method. The gist of the method:
(§1)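 MIC values determined by broth microdilution following the CLSI method.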
In general terms: Broth dilution looks for growth in wells or tubes with falling amounts of substance.

The test system of assay [2] is Enterococcus faecalis. Description: Antibacterial activity against Enterococcus faecalis ATCC 29212 by broth microdilution method. The following applies: Enterococcus faecalis, ATCC 29212; read-out: MIC. The gist of the method: as §1
The test system of assay [3] is Haemophilus influenzae. Description: Antibacterial activity against Haemophilus influenzae ATCC 31517 by broth microdilution method. The following applies: Haemophilus influenzae, ATCC 31517; read-out: MIC. The procedure, abridged:
as §1

For assay [4], the system named is Haemophilus influenzae. Description: Antibacterial activity against efflux knock-out Haemophilus influenzae LS2 by broth microdilution method. The following applies: Haemophilus influenzae, LS2; read-out: MIC. The gist of the method:
as §1

The test system of assay [5] is Pseudomonas aeruginosa. As to the kind of experiment: Antibacterial activity against Pseudomonas aeruginosa ATCC 27853 by broth dilution method. The procedure, abridged: as §1
Assay [6] deals with Staphylococcus aureus. Description: Antibacterial activity against Staphylococcus aureus ATCC 13709 by broth microdilution method. The following applies: Staphylococcus aureus, ATCC 13709; read-out: MIC. The procedure, abridged: as §1
Assay [7] concerns Staphylococcus aureus. Description: Antibacterial activity against methicillin-resistant Staphylococcus aureus Sa2 by broth microdilution method. The following applies: Staphylococcus aureus, Sa2; read-out: MIC. The gist of the method:
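Broth microdilution run according to the CLSI method.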

Assay [8] has as its system Staphylococcus aureus. Description: Antibacterial activity against Staphylococcus aureus ATCC 25923 by broth microdilution method. The following applies: Staphylococcus aureus, ATCC 25923; read-out: MIC. The procedure, abridged: as §1
The test system of assay [9] is Staphylococcus aureus. Description: Antibacterial activity against Staphylococcus aureus ATCC 25923 by broth microdilution method in presence of 10% human serum. The following applies: Staphylococcus aureus, ATCC 25923; read-out: MIC. The procedure, abridged: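 MIC determined by broth microdilution per the CLSI method, with 10% human serum added to the medium.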

Assay [10] relates to Staphylococcus aureus. Description: Antibacterial activity against Staphylococcus aureus oxford by broth microdilution method. The following applies: Staphylococcus aureus, oxford; read-out: MIC. The gist of the method:
as §1

Assay [11] relates to Streptococcus pneumoniae. Description: Antibacterial activity against Streptococcus pneumoniae ATCC 49619 by broth microdilution method. The following applies: Streptococcus pneumoniae, ATCC 49619; read-out: MIC. The procedure, abridged:
as §1

In assay [12] the test system is Streptococcus pneumoniae. As to the kind of experiment: Antibacterial activity against Streptococcus pneumoniae Pen9 IV381-221 by broth microdilution method. The following applies: Streptococcus pneumoniae, Pen9 IV381-221; read-out: MIC. The procedure, abridged: as §1
For assay [13], the system named is Enterococcus faecium. Description: Antibacterial activity against Enterococcus faecium 1 by broth microdilution method. The following applies: Enterococcus faecium, 1; read-out: MIC. The procedure, abridged: as §1

With `C[C@@H]1CCCCCCCCC[C@H](OC(=O)CCC(=O)OC(C)(C)C)C(=O)/C=C/C(=O)O1`, the MIC in assay [1] was above 32 µg/mL; in assay [2], 2 µg/mL (≈ 4.56 µM); in assay [3] it was above 32 µg/mL; in [4] it was 8 µg/mL (≈ 18.2 µM); in [5], above 32 µg/mL; in [6], 2 µg/mL (≈ 4.56 µM). In addition, the MIC in [7] was 0.5 µg/mL (≈ 1.14 µM); in [8], 8 µg/mL (≈ 18.2 µM); in assay [9] it was above 32 µg/mL; in assay [10], 2 µg/mL (≈ 4.56 µM); in assay [11], 2 µg/mL (≈ 4.56 µM); in [12] it was 1 µg/mL (≈ 2.28 µM).
In the case of `C[C@@H]1CCCCCCCCC[C@H](OC(=O)CCC(=O)OC(C)(C)C)C(=O)CC(N2CCN(C)CC2)C(=O)O1` (some centres not stated), the MIC in assay [1] was above 32 µg/mL; in [2], 4 µg/mL (≈ 7.42 µM); in [13], 4 µg/mL (≈ 7.42 µM); in assay [3], above 32 µg/mL; in assay [5], above 32 µg/mL; in assay [6] it was 2 µg/mL (≈ 3.71 µM). In addition, the MIC in assay [7] was 2 µg/mL (≈ 3.71 µM); in assay [8] it was 4 µg/mL (≈ 7.42 µM); in assay [9], above 32 µg/mL; in assay [10], 2 µg/mL (≈ 3.71 µM); in assay [11], 4 µg/mL (≈ 7.42 µM); in [12] it was 2 µg/mL (≈ 3.71 µM).
In the case of `CC(=O)N(CCOc1ccccc1)C1CC(=O)[C@@H](OC(=O)CCC(=O)OC(C)(C)C)CCCCCCCCC[C@@H](C)OC1=O` (some centres not stated), the MIC in assay [1], in assay [2], in [13], in assay [3], in assay [4] and in assay [5] was above 32 µg/mL each time. Also, the MIC in assay [6], in assay [7], in [8], in assay [9], in assay [10] and in [11] was above 32 µg/mL each time. The MIC in assay [12] was above 32 µg/mL.
Turning to `C[C@@H]1CCCCCCCCC[C@H](OC(=O)CCC(=O)OC(C)(C)C)C(=O)c2[nH]ncc2C(=O)O1`, the MIC in [1] is above 64 µg/mL; in assay [2], above 64 µg/mL; in [13] it was above 64 µg/mL; in assay [3] it was above 64 µg/mL; in assay [4], 8 µg/mL (≈ 16.7 µM); in assay [5], above 64 µg/mL. For the same compound, the MIC in assay [6], in assay [7], in [8], in assay [9], in [10] and in [11] was above 64 µg/mL each time. The MIC in [12] came to 32 µg/mL (≈ 66.9 µM).
Regarding `C[C@@H]1CCCCCCCCC[C@H](O)C(=O)/C=C/C(=O)O1`, the MIC was above 32 µg/mL in assay [1]; 2 µg/mL (≈ 7.08 µM) in assay [2]; 8 µg/mL (≈ 28.3 µM) in [13]; 16 µg/mL (≈ 56.7 µM) in assay [3]; 1 µg/mL (≈ 3.54 µM) in [4]; above 32 µg/mL in [5]. Besides, the MIC in assay [6] was found to be 1 µg/mL (≈ 3.54 µM); in assay [7], 2 µg/mL (≈ 7.08 µM); in assay [8] it was 2 µg/mL (≈ 7.08 µM); in [9], 32 µg/mL; in assay [10], 1 µg/mL (≈ 3.54 µM); in assay [11] it was 2 µg/mL (≈ 7.08 µM). In addition, the MIC in assay [12] was 2 µg/mL (≈ 7.08 µM).
Regarding `CO[C@H]1CCCCCCCCC[C@@H](C)OC(=O)/C=C/C1=O`, the MIC is above 64 µg/mL in [1]; 2 µg/mL (≈ 6.75 µM) in assay [2]; 2 µg/mL (≈ 6.75 µM) in [13]; 32 µg/mL (≈ 108 µM) in [3]; 4 µg/mL (≈ 13.5 µM) in assay [4]; above 64 µg/mL in assay [5]. Moreover, the MIC in [6] was 1 µg/mL (≈ 3.37 µM); in assay [7], 0.5 µg/mL (≈ 1.69 µM); in assay [8], 1 µg/mL (≈ 3.37 µM); in [9] it was 16 µg/mL; in assay [10], 1 µg/mL (≈ 3.37 µM); in [11] it was 2 µg/mL (≈ 6.75 µM). In assay [12], the MIC worked out at 2 µg/mL (≈ 6.75 µM).
With `CC(=O)O[C@H]1CCCCCCCCC[C@@H](C)OC(=O)/C=C/C1=O`, the MIC in [1] is above 64 µg/mL; in assay [2] it was 4 µg/mL (≈ 12.3 µM); in [13], 2 µg/mL (≈ 6.16 µM); in [3] it was 32 µg/mL (≈ 98.6 µM); in [4], 4 µg/mL (≈ 12.3 µM); in assay [5], above 64 µg/mL. Further, the MIC in assay [6] was determined as 0.5 µg/mL (≈ 1.54 µM); in [7], 0.5 µg/mL (≈ 1.54 µM); in [8], 1 µg/mL (≈ 3.08 µM); in assay [9] it was 16 µg/mL; in assay [10] it was 1 µg/mL (≈ 3.08 µM); in assay [11] it was 2 µg/mL (≈ 6.16 µM). For the same compound, the MIC in [12] came out at 4 µg/mL (≈ 12.3 µM).
As to `Cc1nc2c([nH]1)CCCCCCCCC[C@@H](C)OC(=O)/C=C/2`, the MIC in [1] was above 64 µg/mL; in assay [2] it was 32 µg/mL (≈ 105 µM); in assay [13], 16 µg/mL (≈ 52.6 µM); in [3] it was above 64 µg/mL; in assay [4], 16 µg/mL (≈ 52.6 µM); in assay [5] it was above 64 µg/mL. In addition, the MIC was 32 µg/mL (≈ 105 µM) in assay [6]; 32 µg/mL (≈ 105 µM) in assay [7]; 32 µg/mL (≈ 105 µM) in [8]; above 64 µg/mL in assay [9]; 32 µg/mL (≈ 105 µM) in assay [10]; 16 µg/mL (≈ 52.6 µM) in assay [11]. The MIC in assay [12] worked out at 8 µg/mL (≈ 26.3 µM).
